Assay [1] deals with Serine/threonine-protein kinase BRSK2 (Homo sapiens) (UniProt Q8IWQ3). The assay can be described thus: Inhibition of recombinant human N-terminal His6-tagged BRSK2 (2 to 674 residues) expressed in baculovirus infected Sf21 cells assessed as remaining activity at 1 uM using KKLNRTLSFAEPG as substrate incubated for 30 mins in presence of [gamma-33P]ATP by filter binding method relative to control. The essentials: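 Assays ran 30 min at 21 °C, robotically and in the linear range. Remaining activity is given relative to incubations lacking compound, as the average of triplicate determinations ± S.D.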

The target of assay [2] is Serine/threonine-protein kinase Chk1 (Homo sapiens) (UniProt O14757). Kind of assay: Inhibition of recombinant human N-terminal GST-tagged CHK1 (1 to 476 residues) expressed in baculovirus infected Sf21 cells assessed as remaining activity at 1 uM using CHKtide as substrate incubated for 30 mins in presence of [gamma-33P]ATP by filter binding method relative to control. The essentials:
(§1)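 Robotic radiometric panel assay, 30 min at room temperature (21 °C), with 10 mM magnesium acetate. […] Compound at 1 or 10 µM. Residual activity expressed relative to compound-free control; triplicate average ± S.D.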

Assay [3] concerns the target Mitogen-activated protein kinase 9 (Homo sapiens) (UniProt P45984). Kind of assay: Inhibition of recombinant human N-terminal His6-tagged JNK2alpha2 (1 to 424 residues) expressed in baculovirus infected Sf21 cells assessed as remaining activity at 1 uM using ATF2 as substrate incubated for 30 mins in presence of [gamma-33P]ATP by filter binding method relative to control.

Assay [4] deals with Mitogen-activated protein kinase 13 (Homo sapiens) (UniProt O15264). The assay can be described thus: Inhibition of recombinant human GST-tagged P38delta (1 to 365 residues) expressed in Escherichia coli assessed as remaining activity at 1 uM using MBP as substrate incubated for 30 mins in presence of [gamma-33P]ATP by filter binding method relative to control. In short, it runs like this: (§2)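 Kinase panel run robotically at 21 °C for 30 min, linear in time and enzyme. […] Compound tested at 1 or 10 µM. Activity given as percentage of incubations without compound, mean of triplicates ± S.D.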

Assay [5] deals with Serine/threonine-protein kinase PAK 4 (Homo sapiens) (UniProt O96013). Kind of assay: Inhibition of recombinant human N-terminal GST-tagged PAK4 (2 to 519 residues) expressed in Escherichia coli assessed as remaining activity at 1 uM using RRRLSFAEPG as substrate incubated for 30 mins in presence of [gamma-33P]ATP by filter binding method relative to control. In short, it runs like this:
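Radiometric kinase panel run robotically at room temperature (21 °C) for 30 min, linear in time and enzyme. […] Activity is expressed as percent of control without compound, from triplicate determinations ± S.D.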

Assay [6] deals with Eukaryotic elongation factor 2 kinase (Homo sapiens) (UniProt O00418). The assay can be described thus: Inhibition of recombinant human N-terminal GST-tagged EF2K (2 to 725 residues) expressed in Escherichia coli assessed as remaining activity at 10 uM using RKKFGESKTKTKEFL as substrate incubated for 30 mins in presence of [gamma-33P]ATP by filter binding method relative to control. In short, it runs like this:
as §2

Assay [7] has as its target MAP/microtubule affinity-regulating kinase 3 (Homo sapiens) (UniProt P27448). The assay can be described thus: Inhibition of recombinant human N-terminal His6-tagged MARK3 (2 to 729 residues) expressed in baculovirus infected Sf21 cells assessed as remaining activity at 10 uM using CHKtide as substrate incubated for 30 mins in presence of [gamma-33P]ATP by filter binding method relative to control.

Assay [8] has as its target Serine/threonine-protein kinase Nek6 (Homo sapiens) (UniProt Q9HC98). Kind of assay: Inhibition of recombinant human His6-tagged NEK6 (8 to 313 residues) expressed in baculovirus infected Sf21 cells assessed as remaining activity at 10 uM using FLAKSFGSPNRAYKK as substrate incubated for 30 mins in presence of [gamma-33P]ATP by filter binding method relative to control. In short, it runs like this: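 Run robotically for 30 min at 21 °C under linear conditions. Compound at 1 or 10 µM. Percentage activity remaining versus control without compound, triplicate mean ± S.D.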

In assay [9] the target is Serine/threonine-protein kinase pim-1 (Homo sapiens) (UniProt P11309). Kind of assay: Inhibition of recombinant human N-terminal His6-tagged PIM1 (2 to 313 residues) expressed in baculovirus infected Sf21 cells assessed as remaining activity at 10 uM using RSRHSSYPAGT as substrate incubated for 30 mins in presence of [gamma-33P]ATP by filter binding method relative to control. The essentials: (§3)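 Incubations ran robotically for 30 min at room temperature (21 °C) under linear conditions. Results are percent activity remaining versus controls without compound, as the mean of triplicates ± S.D.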

The target of assay [10] is MAP kinase-activated protein kinase 5 (Homo sapiens) (UniProt Q8IW41). Kind of assay: Inhibition of recombinant human His6-tagged PRAK (1 to 471 residues) expressed in baculovirus infected Sf21 cells assessed as remaining activity at 10 uM using phosphorylase b peptide as substrate incubated for 30 mins in presence of [gamma-33P]ATP by filter binding method relative to control. The essentials:
as §1

Assay [11] concerns Serine/threonine-protein kinase Sgk1 (Homo sapiens), O00141 [S422D]. Kind of assay: Inhibition of recombinant human His6-tagged SGK1 S422D mutant (60 to 431 residues) expressed in baculovirus infected Sf21 cells assessed as remaining activity at 10 uM using GRPRTSSFAEGKK as substrate incubated for 30 mins in presence of [gamma-33P]ATP by filter binding method relative to control. The essentials:
as §3

The target of assay [12] is Proto-oncogene tyrosine-protein kinase Src (Homo sapiens) (UniProt P12931). The assay can be described thus: Inhibition of recombinant human N-terminal His6-tagged SRC (1 to 536 residues) expressed in baculovirus infected Sf21 cells assessed as remaining activity at 10 uM using KVEKIGEGTYGVVYK as substrate incubated for 30 mins in presence of [gamma-33P]ATP by filter binding assay relative to control.

Assay [13] concerns the target Mitogen-activated protein kinase; ERK1/ERK2 (Homo sapiens) (UniProt P27361+P28482). Kind of assay: Inhibition of ERK1/2 in serum starved/PMA-stimulated HEK293 cells assessed as reduction in ERK1/2 phosphorylation at T202/Y204 residues at 1 uM incubated for 30 mins by immunoblot analysis. The format is cell-based.
The target in assay [14] is T1, mTORC1 (Homo sapiens) (UniProt P42345+Q8N122+Q9BVC4). The following applies: HEK293, dose 30.0 nM, time 30.0 min.
Assay [15] addresses T1, mTORC1 (Homo sapiens). The following applies: HEK293, dose 100-300 nM, time 30.0 min.
Assay [16] has as its target T1, mTORC1 (Homo sapiens). The conditions noted are these: HEK293, dose 30-1000 nM, time 30.0 min.

This passage reports Activity and inhibition results from ChEMBL document CHEMBL5678799 (Biochem J, 2009).

The structures appear in SMILES notation. Activity calls are given as the source filed them. The calls are words filed in the database; no cut-off is given here.

For `COc1ccc(-c2ccc3c(N4CCOCC4)nc(N4C[C@@H](C)O[C@@H](C)C4)nc3n2)cc1CO` [Ku-0063794], the Activity was found to be 90% in [1]; 87% in assay [2]; 101% in [3]; 72% in assay [4]; 110% in [5]; 108% in assay [6]. Further, the Activity in [7] amounted to 93%; in [8], 83%; in [9] it was 98%; in assay [10], 87%; in assay [11], 64%; in [12], 86%. In assay [13], the inhibition result was “inactive”. Further, the inhibition result in [14] is “Active”. The inhibition in [15] is 100%; in assay [16], “Dose-Dependent Effect”.
